Experimental data as given in ChEMBL document CHEMBL4513216, “Probing the Open Global Health Chemical Diversity Library for Multistage-Active Starting Points for Next-Generation Antimalarials” (ACS Infect Dis, 2020).

Assay: Toxicity liver stage against HepG2, at 10uM
Format: cell-based
Parameters: test concentration 10 uM, cell line HepG2-A16-CD81EGFP
Settings: human, HepG2-A16-CD81EGFP cells; read-out: INHIBITION
Procedure, shortened: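 Uninfected HepG2-A16-CD81EGFP cells, 3 × 10^3 per well, 1536-well, plated on prespotted compound at 10 μM final, parasite-free screening media added to match infected plates; puromycin 10 μM positive, DMSO 0.5% negative; run in parallel with 48 h PbLuc assay at 37 °C, 5% CO2; viability by CellTiter-Glo luminescence, normalized to controls.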

Structure (SMILES)	cytotoxicity at 10 µM [%]
CC(C)c1noc(CS(=O)(=O)CC(=O)NCC(F)(F)F)n1	7.62
CCOc1ccc(CN2CC[C@@](C)(O)[C@@H](Cc3ccccc3)C2)cn1	-2.02
CN(C)[C@H]1C[C@@H](Cc2cc(CO)on2)C1(C)C	0.994
Cn1cnc2c1CCN(CCS(=O)(=O)c1ccccc1)C2	-3.32
CS(=O)(=O)N[C@@H]1CN(Cc2ccc3ncccc3c2)C[C@H]1O	-4.34
CCOc1ncccc1C(=O)NCC(O)c1ccc(F)c(F)c1 (stereo not given)	9.45
CN(C)C1CC2(CCN(C(=O)NC3CC3)CC2)c2ccccc21 (stereo not given)	-112
O=C(c1ccc2[nH]cnc2c1)N1CCC(Oc2ccccn2)CC1	1.59
O=C(NC1CCC1)[C@@H]1CCO[C@@H]2CCN(C3CCCC3)C[C@@H]21	11.4
CC(Cc1cccs1)C(=O)NCc1cccc(N2CCCC2=O)c1 (stereo not given)	2.4
Cc1nc([C@@H]2C[C@@H]3CCN(C(=O)Cc4cccs4)C[C@H]3O2)no1	3.27
CC(C(=O)Nc1cccc(Cl)c1SC(F)F)S(C)(=O)=O (stereo not given)	0.685
Cn1nc2c(cc1=O)CN(Cc1nnc(-c3ccc(F)cc3)o1)CC2	-9.47
COc1ccc(CC(=O)N2CCN(C)c3ncccc3C2)cc1	-5.79
COCCC(=O)NCc1ccc(-c2ccccc2C(=O)O)nc1	2.28
COCCN1CCC2(CC1)CC(NC(=O)COC)c1ccccc1O2 (stereo not given)	-8.43
Cc1csc(CN2C[C@@H]3COC[C@]3(COCC(=O)N(C)C)C2)n1	0.851
O=C(c1ccc(C(F)(F)F)nc1)N1CCCC(n2cncn2)C1 (stereo not given)	-10.6
Cc1nc(CNC(=O)Nc2cc(F)ccc2OC(F)F)no1	0.311
CNC(=O)c1cn2cc(-c3cccc(Cl)c3)n(CC=C(C)C)c(=O)c2n1	-52.8
Cc1ncc(-c2ccnc(N3CCN(C)CC3)n2)c(-c2cccnc2)n1	4.36
Cc1cnn(C(C)C2CC2)c1NC(=O)c1ccncc1 (stereo not given)	-8.48

Structure (SMILES)	cytotoxicity at 10 µM [%]
Cc1nccn1C1CCCN(C(=O)c2cnc[nH]2)C1 (stereo not given)	-5.43
Cc1nc(CN2CCN(C(=O)CC(C)(C)c3ccccc3)CC2)no1	-1.96
CCc1nnc(CN(CC)C(=O)C2CCC(=O)N(C3CCCC3)C2)o1 (stereo not given)	2.01
Cc1cc(S(=O)(=O)N(C)CC(N)=O)ccc1Br	15
CN(C)c1cccc(C(=O)NCC2(O)CCOCC2)c1	10.3
Cc1ncsc1C(=O)NCCNc1ncccn1	1.76
Cc1nn(CCCNC(=O)C2CCN(S(C)(=O)=O)CC2)c(Cl)c1Cl	-11.3
CN(C)S(=O)(=O)N1C[C@H]2CCC[C@@]2(COCc2cccnc2)C1	9.19
Cn1ccnc1N1CCN(C(=O)Cc2ccc(Cl)cc2)CC1	5.73
NC(=O)C(c1ccc(F)cc1)N1CCN(CCO)CC1 (stereo not given)	-5.46
FC(F)(F)COCCN1CCc2cncnc2C1	-2.67
CCn1cc(Cl)c(C(=O)NCc2cnn(C)c2)n1	-4.41
Cc1cc(C)c(S(N)(=O)=O)cc1C(=O)NCCN1CCC(C)CC1	-0.77
Nc1cc2c(nn1)CCN(C(=O)Cc1ccc3c(c1)CCO3)C2	5.52
COc1ccc(CCNC(=O)N2CCCC(c3nncn3C)C2)cc1 (stereo not given)	-3.92
NC(=O)c1cn[nH]c1C1CCCN1C(=O)COc1ccccc1 (stereo not given)	-3.93
O=C(Cc1cccc(F)c1)NCCNCc1ccco1	-6.08
CCC(C(=O)N(Cc1ccccc1OC)C1CC1)n1cccn1 (stereo not given)	-44
CC(CCc1ccco1)NC(=O)Nc1cc(C(F)(F)F)c[nH]c1=O (stereo not given)	-6.9
O=C1C(Nc2ncccn2)CCN1c1ccccc1OC(F)F (stereo not given)	2.88
Cc1cc(N2CCc3c(nc(C(C)C)n3C)C2)nc(N)n1	-6.79
CC(CCn1cccn1)Nc1ccc(-c2nccn2C)nn1 (stereo not given)	1.39

Structure (SMILES)	cytotoxicity at 10 µM [%]
Cc1ccccc1C1CCN(C(=O)CCNC(=O)C(C)(C)C)C1 (stereo not given)	-5.47
CCCS(=O)(=O)N1CCN(c2ccc3nnc(CC)n3n2)CC1	8.75
CC(C)(C)C1CCC(NCCN2CCOCC2)CC1 (stereo not given)	0.741
CC(=O)Nc1nc(CN2CCCCC2Cn2cccn2)cs1 (stereo not given)	-6.7
CCN(CC)[C@@H]1CN(Cc2ccc(C)o2)[C@@H]2CCCO[C@H]12	-148
c1cnnc(N2CCCC2CNCc2nc(C3CC3)no2)c1 (stereo not given)	-22.6
CCc1cc(N[C@@H]2CC[C@@H](N)C2)n2nc(C)c(C)c2n1	2.2
Cc1cc(NCc2cc3n(n2)CCCN(S(C)(=O)=O)C3)ncn1	-14.3
N#CC1(NC(=O)CN2CCC(c3ccnn3CCO)CC2)CCCC1	2.85
CCc1cccc(CC)c1NC(=O)c1ccccc1N(C)S(C)(=O)=O	11.4
OCCn1nccc1C1CCN(Cc2nc(C3CC3)no2)CC1	-11.7
CCN(CC)S(=O)(=O)N(Cc1ccccn1)Cc1ccccc1C	16.9
CS(=O)(=O)N1CCc2ccc(=O)n(CC3CC3)c2CC1	7.25
CC(=O)NC1CCN(c2ccc(C#N)cc2C(F)(F)F)CC1	0.536
Cc1cnn(CC2CN(CC(=O)NCCc3cccs3)CCO2)c1 (stereo not given)	1.88
COc1ccc(OCc2noc(CN(C)C3CCS(=O)(=O)C3)n2)cc1 (stereo not given)	12.5
CCn1c(C)nnc1CN(C)C1CCN(CCc2cccs2)C1 (stereo not given)	-7.12
O=S(=O)(NCC1(c2cccs2)CCOCC1)c1ccc2c(c1)OCCO2	-1.64
Cc1nn(C)c(C)c1S(=O)(=O)N(C)Cc1nn(C)c(Cl)c1Cl	-3.78
COc1ccc(C(=O)CCC(=O)NCc2c(C)noc2C)cc1F	2.43
Cc1ccc(C(=O)Nc2c(C(=O)N(C)C)nn(C)c2C)cc1C	11.8
Clc1snnc1CN1CCOC(CNc2cccnn2)C1 (stereo not given)	-11

Structure (SMILES)	cytotoxicity at 10 µM [%]
CCn1nc(C)c(S(=O)(=O)N(C)c2ccc(Cl)cn2)c1C	-2.13
O=C(c1cccs1)N1CCCC2(COCCN(c3cccnc3)C2)C1 (stereo not given)	-70.3
Cc1cccc(C)c1OCCC(=O)N1CCC(c2nncn2C)CC1	-12
Nc1nc(CCCNC(=O)c2ccccc2C2CCNC2)cs1 (stereo not given)	-3.06
Cc1cc(C)c2ncn(CCC(C)O)c(=O)c2c1 (stereo not given)	2.1
CCCc1cncnc1N1CCC2(CCC(=O)N(CCOC)C2)CC1	1.86
CCc1nc(CN(C(C)=O)C2CCN(CCc3ccccn3)C2)no1 (stereo not given)	-11.6
COc1cccc(CNc2c(C)cnc3c2c(=O)n(C)c(=O)n3C)c1	21.1
CCN1CCN(C(=O)c2nc(C)n(-c3ccccc3Cl)n2)CC1	-2.87
CC(=O)N1CCC2(C1)c1ccccc1S(=O)(=O)N2C (stereo not given)	6.57
Cc1c(C)n(Cc2ccccn2)c2nc3c(c(N)c12)CCCCC3	3.3
Cc1[nH]c2c(F)cccc2c1CC(=O)NCCCNc1cccnc1	1.56
c1cncc(OCc2n[nH]c3c2CN(Cc2cccs2)C3)c1	-113
Cc1ccc(CN(C)C(=O)CN2CCCC(Cn3cncn3)C2)cc1 (stereo not given)	-6.41
CCN1CCc2c(cccc2NC(=O)N(C)C2CCSC2)C1 (stereo not given)	-49.1
CNC(=O)Cc1ccc(NC(=O)NC2(c3cccc(F)c3)CC2)cc1	5.74
Cc1ccc(F)cc1NC(=O)C1CCCN1C(=O)C(C)C (stereo not given)	-4.93
CN(C)C(=O)N1CCN(c2ccc(Cl)nn2)C(=O)C1	9.1
COc1cc(CCC(=O)NC2CCCN(C)C2)ccc1OCC(F)(F)F (stereo not given)	-4.54
CN(C)CCO[C@@H]1CC[C@H]2[C@H]1OCCN2C(=O)c1ccnnc1	-2.1
Cc1nc(C(F)(F)F)nc(N2CCC(O)(C(=O)O)CC2)c1C	10.4
O=C(CC1CC1)N[C@@H]1CN(Cc2ccoc2)C[C@@H]2CCCO[C@@H]21	7.83

Structure (SMILES)	cytotoxicity at 10 µM [%]
CN(Cc1ccco1)Cc1cnc2n1CCN(c1ncccn1)CC2	-0.603
COC(=O)c1ccc(C2SCC(=O)Nc3c2cnn3C(C)(C)C)cc1 (stereo not given)	2.06
O=C(NCCSc1ccccc1F)NCc1cccnc1	-5.31
CCS(=O)(=O)N1CCC2(CC1)CCn1c(-c3cnn(C)c3)cnc12	-138
CCN1C(=O)CCCC12CCCN(C(=O)c1cnccn1)C2 (stereo not given)	2.63
CN(CCc1cn[nH]c1)Cc1nc(Cc2cccc(F)c2)no1	-1.53
CCN1CCCC1CNCc1cc2cc(OC)ccc2[nH]c1=O (stereo not given)	-10.2
CC(O)c1cn(C2CCN(C(=O)C3(C)CCN(C)CC3)CC2)nn1 (stereo not given)	-0.293
CCN(CC1CCOCC1)C(=O)Cn1cccc(C(F)(F)F)c1=O	-10.2
CC1(C)OCC2(CO1)CN(C(=O)c1cccc3ccccc13)C2	-7.81
CCCc1n[nH]c(C2CN(CCCS(=O)(=O)N(C)C)CCO2)n1 (stereo not given)	-11.9
CC(C)(O)CN1CCN(C(=O)c2ccn(-c3cccc(F)c3)n2)CC1	-3.53
COc1ccc2cc(CNCc3c(C)nn(C)c3N(C)C)ccc2c1	-20.4
COc1ccc(-n2ccc(C(=O)N3CCN(C)CC3C)n2)cc1 (stereo not given)	-11.2
Cc1cc(C(=O)N(C)C)nc(C2(C)CCCN2c2ccnc(C)n2)n1 (stereo not given)	-7.49
Cc1ccc(-c2cc(CN3CCCC(Cn4cncn4)C3)on2)cc1 (stereo not given)	-11.8
Oc1nc(N2CCCC2)nc2nccc(-c3ccccn3)c12	1.36
CC1CCCN1Cc1cccc(C(=O)Nc2ccc3[nH]c(=O)oc3c2)c1 (stereo not given)	-13.4
OCCn1cc(CN2CCN(CCOc3ccc(F)cc3)CC2)cn1	-11.1
O=C1CC2(CCCNC2)C(=O)N1Cc1cccc(F)c1 (stereo not given)	3.56
c1ccc(NCc2cn3c(n2)CN(Cc2cccs2)CC3)nc1	5.22
CC(C)C(=O)NC(Cc1cc(N(C)C)nc(C2CC2)n1)c1ccccc1 (stereo not given)	3.37
